{"data": "Results collected from several papers", "target": "RAC-alpha serine/threonine-protein kinase (AKT1, Homo sapiens, UniProt P31749)", "note": "Compare with care: the assays were run in different laboratories."}
{"SMILES": "CCCCC(=O)Nc1ccc(-c2ccc3ncn(CCC)c(=O)c3c2)cn1", "assay": "binding, competition with immobilised ligand", "setting": "0.5 µM", "endpoint": "remaining binding", "result": "100%"}
{"SMILES": "COc1ccc2oc(-c3ccc4nc(N)oc4c3)c/c(=N\\c3ccccc3NC(=O)CCN)c2c1", "assay": "binding", "setting": "1 µM", "endpoint": "remaining binding", "result": "91%"}
{"SMILES": "CO[C@@H]1[C@H](N(C)C(=O)c2ccccc2)C[C@H]2O[C@]1(C)n1c3ccccc3c3c4c(c5c6ccccc6n2c5c31)C(=O)NC4", "assay": "enzyme activity, inhibitor", "setting": "1 µM", "endpoint": "inhibition", "result": "7%"}
{"SMILES": "Cc1ccc(NC(=O)c2ccnc(C(F)(F)F)c2)cc1-c1cc(OCCO)nc(N2CCOCC2)c1", "assay": "binding", "setting": "1 µM", "endpoint": "remaining binding", "result": "99%"}
{"SMILES": "N#Cc1ccc(NC(=O)Nc2ccccc2)cc1", "assay": "cell-free assay, competition with immobilised ligand", "setting": "25 µM", "endpoint": "remaining binding", "result": "100%"}
{"SMILES": "C=CC(=O)N1CCC([C@@H]2CCNc3c(C(N)=O)c(-c4ccc(Oc5ccccc5)cc4)nn32)CC1", "assay": "enzyme activity, inhibitor", "setting": "1 µM", "endpoint": "inhibition", "result": "7%"}
{"SMILES": "COc1ccc2[nH]c3c4[nH]c5ccc(OC)cc5c4c4c(c3c2c1)C(=O)NC4=O", "assay": "binding", "setting": "1 µM", "endpoint": "remaining binding", "result": "72%"}
{"SMILES": "Cc1cc(O)c(-c2ccc([C@@H](C)CN(C)C)cc2)c2c1[nH]c(=O)c1sccc12", "assay": "enzyme activity, inhibitor", "setting": "0.1 µM", "endpoint": "inhibition", "result": "-0.622%"}
{"SMILES": "C#Cc1cnc(Nc2ccnc(CO)c2)nc1Nc1ccccc1S(C)(=O)=NC#N (stereo not shown)", "assay": "cell-free assay", "setting": "1 µM", "endpoint": "remaining signal", "result": "100%"}
{"SMILES": "C1=C/COCc2cc(ccc2OCCN2CCCC2)Nc2nccc(n2)-c2cccc(c2)COC/1", "assay": "binding", "setting": "0.1 µM", "endpoint": "remaining binding", "result": "100%"}
